Activity calls are given as the source filed them. The calls are words filed in the database; no cut-off is given here.
Tests used:
[1] = target: T1, DNA topoisomerase 1 (Homo sapiens) (UniProt P11387); assay: Inhibition of topoisomerase 1-mediated unwinding of supercoiled DNA assessed as DNA intercalation
T1 sequence (whole entry): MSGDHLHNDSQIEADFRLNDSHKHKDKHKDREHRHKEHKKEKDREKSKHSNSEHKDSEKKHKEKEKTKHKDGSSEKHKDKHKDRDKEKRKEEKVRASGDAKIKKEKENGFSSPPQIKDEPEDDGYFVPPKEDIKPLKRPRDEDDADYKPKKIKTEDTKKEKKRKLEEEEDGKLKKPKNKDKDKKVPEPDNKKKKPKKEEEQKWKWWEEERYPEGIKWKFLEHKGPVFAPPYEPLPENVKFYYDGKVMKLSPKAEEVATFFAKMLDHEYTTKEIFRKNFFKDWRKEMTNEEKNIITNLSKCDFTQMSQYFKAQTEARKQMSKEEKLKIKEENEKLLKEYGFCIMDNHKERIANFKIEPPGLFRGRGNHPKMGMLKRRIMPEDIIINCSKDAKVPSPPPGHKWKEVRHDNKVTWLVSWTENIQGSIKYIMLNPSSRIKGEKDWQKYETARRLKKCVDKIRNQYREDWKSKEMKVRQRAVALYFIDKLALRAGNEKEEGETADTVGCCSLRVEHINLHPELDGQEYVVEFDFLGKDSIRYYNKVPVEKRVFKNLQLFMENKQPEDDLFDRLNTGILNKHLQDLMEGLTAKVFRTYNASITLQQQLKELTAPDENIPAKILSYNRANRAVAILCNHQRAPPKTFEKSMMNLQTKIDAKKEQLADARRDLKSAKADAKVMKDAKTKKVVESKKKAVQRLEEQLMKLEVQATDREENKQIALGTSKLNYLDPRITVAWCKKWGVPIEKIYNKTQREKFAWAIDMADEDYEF

MDA-MB-435 = assay: Antiproliferative activity against human MDA-MB-435 cells after 72 hrs by sulforhodamine B assay; format: functional, cell-based; conditions: MDA-MB-435, 72 h
In short: (§1)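 Cells seeded and exposed in triplicate to graded compound concentrations for 72 h. Suspension cells read by MTT conversion to coloured product; adherent cells read by sulforhodamine B. IC50 (50% growth inhibition versus untreated control) derived by the Logit method.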

[2] = target: T2, DNA topoisomerase 2-alpha (Homo sapiens, UniProt P11388); assay: Binding affinity to human topoisomerase 2 alpha ATPase domain
In short: (§2)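 Surface plasmon resonance. Human Topo IIα ATPase domain immobilised on CM5 chips after activation of surface carboxyl groups. Serial compound dilutions flowed over the chip and sensorgrams recorded. KD obtained by steady-state affinity fitting.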

MKN-28 = assay: Antiproliferative activity against human MKN28 cells after 72 hrs by sulforhodamine B assay; format: functional, cell-based; conditions: MKN-28, 72 h; in short: as §1
[3] = target: T2, DNA topoisomerase 2-alpha; assay: Inhibition of topoisomerase 2-mediated displacement of ethidium bromide from DNA assessed as decrease in fluorescence
[4] = target: T2, DNA topoisomerase 2-alpha; assay: Inhibition of topoisomerase 2alpha-mediated displacement of Hoechst 33258 from DNA assessed as decrease in fluorescence; conditions: concentration not given here
LoVo = assay: Antiproliferative activity against human LoVo cells after 72 hrs by sulforhodamine B assay; format: functional, cell-based; in short: as §1
HT-29 [5] = assay: Inhibition of DNA synthesis in human HT-29 cells measured up to 8 hrs by BrdU incorporation assay; format: functional, cell-based
In short: (§3)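 HT-29 cells; DNA synthesis measured by BrdU incorporation with flow detection.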

SMMC-7721 = assay: Antiproliferative activity against human SMMC7721 cells after 72 hrs by sulforhodamine B assay; format: functional, cell-based; conditions: SMMC-7721, 72 h; in short: as §1
[6] = target: T2, DNA topoisomerase 2-alpha; assay: Binding affinity to human topoisomerase 2 alpha ATPase domain in presence of ATP; in short: as §2
HT-29 [7] = assay: Inhibition of DNA synthesis in human HT-29 cells measured at 0.25 to 1 uM by BrdU incorporation assay; format: functional, cell-based; in short: as §3
[8] = Antiproliferative activity against human MCF7/ADR cells after 72 hrs by sulforhodamine B assay; format: functional, cell-based; conditions: NCI/ADR-RES; in short: as §1
HT-29 [9] = assay: Cytotoxicity against human HT-29 cells after 72 hrs in presence of FeSO4; format: functional, cell-based
CCRF S-180 = assay: Antitumor activity against mouse S180 cells transplanted in Kunming mouse assessed as inhibition of tumor growth at 12.5 mg/kg/day, ip for 7 days; format: functional; conditions: CCRF S-180, ip, 168 h, route intraperitoneal
In short: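 Female Kunming mice, 7 weeks old, 18-22 g, inoculated sc in the right armpit with S-180 sarcoma. Dosing began the next day, ip daily for 7 days; normal saline given iv as control. Tumours excised and weighed after treatment. Inhibitory rate (%) = (mean control tumour weight − mean treated tumour weight)/mean control tumour weight × 100.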

SGC-7901 = assay: Antiproliferative activity against human SGC7901 cells after 72 hrs by sulforhodamine B assay; format: functional, cell-based; conditions: SGC-7901, 72 h; in short: as §1
HCT-116 = assay: Antiproliferative activity against human HCT116 cells after 72 hrs by sulforhodamine B assay; format: functional, cell-based; conditions: HCT-116, 72 h; in short: as §1
MCF7 = assay: Antiproliferative activity against human MCF7 cells after 72 hrs by sulforhodamine B assay; format: functional, cell-based; conditions: MCF7, 72 h
[10] = target: T2, DNA topoisomerase 2-alpha; assay: Inhibition of topoisomerase 2alpha assessed as antagonization of etoposide-mediated prestrand passage DNA cleavage in absence of ATP
MKN-45 = assay: Antiproliferative activity against human MKN45 cells after 72 hrs by sulforhodamine B assay; format: functional, cell-based; conditions: MKN-45, 72 h; in short: as §1
[11] = target: T2, DNA topoisomerase 2-alpha; assay: Inhibition of human topoisomerase 2alpha-mediated decatenation of kDNA
Bel-7402 = assay: Antiproliferative activity against human Bel7402 cells after 72 hrs by sulforhodamine B assay; format: functional, cell-based; conditions: Bel-7402, 72 h; in short: as §1
Nucleic Acid = assay: Inhibition of Fenton's reaction mediated DNA strand break in Escherichia coli pBR322 by gel electrophoresis; format: nucleic-acid assay
In short: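 pBR322 (0.2 μg) incubated 30 min at room temperature in 13 mM Hepes pH 7.2 with 1 mM H2O2 and 10 μM FeSO4 plus compound. Run on 1% agarose containing 0.1 μg/mL ethidium bromide at 90 V for 60 min. Bands quantified; % supercoiled = 1.4SC/(L+OC+1.4SC)×100.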

[12] = target: T2, DNA topoisomerase 2-alpha; assay: Inhibition of human topoisomerase 2alpha-mediated decatenation of kDNA at 25 uM
[13] = target: T2, DNA topoisomerase 2-alpha; assay: Inhibition of topoisomerase-2 alpha in human HT-29 cells assessed as reversal of etoposide-mediated DNA double strand break measured as phosphorylated histone2A level at 100 uM by immunostaining; format: cell-based
[14] = Antiproliferative activity against human Rh30 cells after 72 hrs by sulforhodamine B assay; format: functional, cell-based; conditions: SJRH30, 72 h; in short: as §1
[15] = target: T1, DNA topoisomerase 1 (Homo sapiens); assay: Inhibition of human topoisomerase 1-mediated relaxation of pBR322 at 100 uM
A549 = assay: Antiproliferative activity against human A549 cells after 72 hrs by sulforhodamine B assay; format: functional, cell-based; conditions: A549, 72 h; in short: as §1
HeLa = assay: Antiproliferative activity against human HeLa cells after 72 hrs by sulforhodamine B assay; format: functional, cell-based; in short: as §1
HT-29 [16] = assay: Cell cycle arrest in human HT-29 cells assessed as accumulation at G1 phase at 0.5 to 1 uM after 24 hrs by flow cytometry; format: functional, cell-based
In short: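 HT-29 cells stained with propidium iodide; cell-cycle distribution determined by flow cytometry.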

T2 sequence (P11388 whole entry, the tested form may be a part): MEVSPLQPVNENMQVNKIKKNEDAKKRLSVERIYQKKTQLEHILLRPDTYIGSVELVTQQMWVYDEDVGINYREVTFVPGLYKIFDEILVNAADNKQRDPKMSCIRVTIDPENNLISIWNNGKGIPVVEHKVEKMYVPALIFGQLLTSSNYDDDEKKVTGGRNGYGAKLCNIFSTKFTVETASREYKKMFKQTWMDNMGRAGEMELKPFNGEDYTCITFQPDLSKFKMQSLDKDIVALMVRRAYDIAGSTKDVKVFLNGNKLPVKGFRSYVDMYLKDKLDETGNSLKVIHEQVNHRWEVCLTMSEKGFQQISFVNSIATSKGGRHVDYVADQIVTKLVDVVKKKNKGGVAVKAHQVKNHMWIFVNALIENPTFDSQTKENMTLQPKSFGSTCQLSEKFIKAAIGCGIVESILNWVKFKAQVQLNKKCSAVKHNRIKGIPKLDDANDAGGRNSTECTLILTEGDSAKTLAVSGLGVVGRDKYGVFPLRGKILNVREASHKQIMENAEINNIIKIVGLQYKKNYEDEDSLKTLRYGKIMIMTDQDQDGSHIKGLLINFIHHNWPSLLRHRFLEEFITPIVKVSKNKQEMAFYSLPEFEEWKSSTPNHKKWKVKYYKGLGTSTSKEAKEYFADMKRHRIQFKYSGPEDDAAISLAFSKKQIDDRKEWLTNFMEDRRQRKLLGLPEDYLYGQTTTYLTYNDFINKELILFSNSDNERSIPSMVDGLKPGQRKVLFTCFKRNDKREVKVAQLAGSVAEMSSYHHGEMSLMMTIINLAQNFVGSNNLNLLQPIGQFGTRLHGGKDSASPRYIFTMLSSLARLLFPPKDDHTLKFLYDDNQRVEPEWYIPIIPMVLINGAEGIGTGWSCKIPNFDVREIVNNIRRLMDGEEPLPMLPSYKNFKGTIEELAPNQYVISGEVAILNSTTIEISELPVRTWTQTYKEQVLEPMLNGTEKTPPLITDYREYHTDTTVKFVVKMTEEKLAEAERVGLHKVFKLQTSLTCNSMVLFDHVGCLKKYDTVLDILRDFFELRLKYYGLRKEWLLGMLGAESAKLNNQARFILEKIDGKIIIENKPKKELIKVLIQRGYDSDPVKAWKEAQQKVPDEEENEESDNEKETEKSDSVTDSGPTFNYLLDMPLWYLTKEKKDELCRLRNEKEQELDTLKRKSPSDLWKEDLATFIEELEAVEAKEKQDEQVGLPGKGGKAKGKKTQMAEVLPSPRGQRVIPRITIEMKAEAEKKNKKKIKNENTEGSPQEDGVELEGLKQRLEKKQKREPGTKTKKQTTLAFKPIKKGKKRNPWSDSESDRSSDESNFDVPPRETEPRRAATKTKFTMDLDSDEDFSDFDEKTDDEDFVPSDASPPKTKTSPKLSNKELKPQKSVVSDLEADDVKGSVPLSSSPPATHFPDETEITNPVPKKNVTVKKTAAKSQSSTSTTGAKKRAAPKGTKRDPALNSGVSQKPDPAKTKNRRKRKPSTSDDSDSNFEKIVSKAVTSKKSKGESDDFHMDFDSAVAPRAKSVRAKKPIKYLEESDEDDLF

inhibition [1]: inactive
IC50 (MDA-MB-435): 370 nM
Kd [2]: 18.3 µM
IC50 (MKN-28): 170 nM
inhibition [3]: inactive
inhibition [4]: 22%
IC50 (LoVo): 60 nM
IC50 (SMMC-7721): 240 nM
Activity [6]: inactive
IC50 (SGC-7901): 30 nM
IC50 (HCT-116): 220 nM
IC50 (MCF7): 340 nM
inhibition [10]: inactive
IC50 (MKN-45): 830 nM
inhibition [11]: Dose-dependent effect
IC50 (Bel-7402): 180 nM
inhibition (Nucleic Acid): Dose-dependent effect
inhibition [12]: Active
inhibition [13]: Active
inhibition [15]: Active
IC50 (A549): 450 nM
IC50 (HeLa): 90 nM
SMILES: CN(C)C(=S)N/N=C/c1ccc2ccccc2n1
inhibition (HT-29 [5]): Dose-dependent effect
inhibition (HT-29 [7]): Dose-dependent effect
IC50 [8]: 200 nM
inhibition (HT-29 [9]): Active
inhibition in vivo at 12.5 mg/kg/day (CCRF S-180): 17.6%
IC50 [14]: 2 nM
Activity (HT-29 [16]): Active

Source: ChEMBL document CHEMBL1157101, “A series of alpha-heterocyclic carboxaldehyde thiosemicarbazones inhibit topoisomerase IIalpha catalytic activity” (J Med Chem, 2010)
